Assay results collected from several papers.
Protocols differ between the studies behind these lines.
Target: Muscarinic acetylcholine receptor M2 (CHRM2, Homo sapiens, UniProt P08172)
One construct used (P08172 1-466): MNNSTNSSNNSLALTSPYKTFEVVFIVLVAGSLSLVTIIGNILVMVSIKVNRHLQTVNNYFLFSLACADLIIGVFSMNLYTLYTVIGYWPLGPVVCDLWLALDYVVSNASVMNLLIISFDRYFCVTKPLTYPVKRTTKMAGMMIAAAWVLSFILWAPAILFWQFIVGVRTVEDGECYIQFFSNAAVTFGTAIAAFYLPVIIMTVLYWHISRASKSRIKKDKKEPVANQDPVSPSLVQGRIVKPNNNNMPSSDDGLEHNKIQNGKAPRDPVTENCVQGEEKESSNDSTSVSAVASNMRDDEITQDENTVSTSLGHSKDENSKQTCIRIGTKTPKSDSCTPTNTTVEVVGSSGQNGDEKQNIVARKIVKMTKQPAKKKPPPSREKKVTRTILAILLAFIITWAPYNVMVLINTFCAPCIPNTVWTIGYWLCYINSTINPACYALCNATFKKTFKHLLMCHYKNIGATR

The Ki of CCCCN1CCC(COC(=O)c2ccc(N)c(OCF)c2)CC1 is reported as greater than 10 µM (cell-free assay; radioligand).
CCN(C(=O)C1CCN(S(=O)(=O)c2ccc3[nH]ncc3c2)CC1)[C@H](C)c1ccccc1 gave an EC50 of greater than 30 µM (calcium signal; agonist).
With Cc1cc(Oc2nccc3occc23)ccc1-c1c(C)c(=O)[nH]c(=O)n1C1CC1 the Ki was 7.7 µM (ligand displacement; radioligand).
With CC[C@@H]1SC2(CCN(C)CC2)NC1=O the EC50 was greater than 50 µM (calcium signal; agonist).
CCn1c(-c2nc3ccc(C(=O)N4CCCC(N)C4)cc3n2C)cc2ccccc21 (centres unmarked) has an IC50 of greater than 15.8 µM (calcium signal; antagonist; fluorescence).
For COc1ccnc(Oc2ccc(-c3c(C)c(=O)[nH]c(=O)n3C)c(C)c2)c1C(F)(F)F, the Ki was 6.9 µM (ligand displacement; radioligand).
For CCn1c(-c2nc3cc(C(=O)N4CCC[C@@H](N)C4)cc(OC)c3n2C)cc2cccnc21, the EC50 was greater than 15.8 µM (calcium signal; agonist).
CCOCc1nc(O)c(-c2nnc(Cc3ccc(Cl)cn3)o2)c(O)c1-c1c(OC)cccc1OC has an IC50 of greater than 30 µM (ligand displacement; radioligand).
